Legend:
Δchp1 = test: Drug sensitivity serial dilution; format: cell-based, fission yeast Schizosaccharomyces pombe; details: 0 and 6 mM HU, 10-fold serial dilution
Summary of the method: (§1)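 Strains were grown overnight in YEA broth (3% glucose, 0.5% yeast extract, 75 mg/l adenine) to mid-log phase and adjusted to 1 × 10^7 cells/ml. Five ten-fold serial dilutions were made, and 3 μl of each was spotted onto plates with 0 or 6 mM HU.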

Y41FΔago1 = test: Drug sensitivity serial dilution; format: cell-based, fission yeast Schizosaccharomyces pombe; details: 0 and 6 mM HU, 10-fold serial dilution
Summary of the method: as §1

Y41FΔchp1 = test: Drug sensitivity serial dilution; format: cell-based, fission yeast Schizosaccharomyces pombe; details: 0 and 6 mM HU, 10-fold serial dilution
Summary of the method: as §1

Δclr3 = test: Drug sensitivity serial dilution; format: cell-based, fission yeast Schizosaccharomyces pombe; details: 0 and 6 mM HU, 10-fold serial dilution; compared with Δrik1, Δcid12, Δchp1
Summary of the method: (§2)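 Deletion strains were cultured overnight to mid-log phase in YEA broth (3% glucose, 0.5% yeast extract, 75 mg/l adenine) and set to 1 × 10^7 cells/ml. Each culture went through five ten-fold serial dilution steps, and 3 μl spots were placed on HU-containing plates to assess growth.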

Δswi6 = test: Drug sensitivity serial dilution; format: cell-based, fission yeast Schizosaccharomyces pombe; details: 0 and 6 mM HU, 10-fold serial dilution; compared with Δrik1, Δcid12, Δchp1
Summary of the method: as §2

Δcid12 = test: Drug sensitivity serial dilution; format: cell-based, fission yeast Schizosaccharomyces pombe; details: 0 and 6 mM HU, 10-fold serial dilution
Summary of the method: as §2

Δrik1 = test: Drug sensitivity serial dilution; format: cell-based, fission yeast Schizosaccharomyces pombe; details: 0 and 6 mM HU, 10-fold serial dilution
Summary of the method: as §2

GFP-tagged Chp1 = test: Peptide pull-down from Chp1GFP whole cell extracts; format: binding, fission yeast Schizosaccharomyces pombe; details: western blot, n=3
[1] = biological target: biotinylated histone H3 N-terminal peptide harbouring a phosphorylated Y41; test: pull-down

NC(=O)NO [HU, hydroxyurea]
HU sensitivity (in words) (Δchp1): HU hypersensitivity
HU sensitivity of double mutant relative to Δago1 (in words) (Y41FΔago1): strongly suppressed HU hypersensitivity
HU sensitivity of double mutant relative to Δchp1 (in words) (Y41FΔchp1): strongly suppressed HU hypersensitivity
HU sensitivity (in words) (Δclr3): milder or no hypersensitivity
HU sensitivity (in words) (Δswi6): milder or no hypersensitivity
HU sensitivity (in words) (Δcid12): HU hypersensitivity
HU sensitivity (in words) (Δrik1): HU hypersensitivity

AAPATGGVKKPH RY(p)RPGTVALR EIRRYQKSTE [Y41p]
Chp1-GFP association, phosphorylated versus unmodified (Y41F) peptide (in words) (GFP-tagged Chp1): This observation was confirmed

B1: Chp1, endogenous (natural protein)
chain: MVSVKPLPDIDSNEGETDADVYEVEDILADRVNKNGINEYYIKWAGYDWYDNTWEPEQNLFGAEKVLKKWKKRKKLIAKGLLEPFDAEDNEAKKMKREKEILRQQRQKRKSELTQLSQKVKEKFKKMRKKPARRIVTIANDEEEEDDQTMDEDAFERKSMQGELKERNLTDKTSTLSTSFGETSPDVNPFYLSEWPTVTDSILLSKSLSSDAIPLKNGEIKSTMLMPSDSDNSVPGIQNSNNLENTGAFVENANSPQSNTPLSTFRHSSPLSLSPVITSDNDVANSLFFSNSTPLPSSLKIKKEAPKLETHTILVSDNSGSLTKQDILSYFAFIKGNIEVFFLKSPKKDKVCNMAYIQFDSIEQAKLAYDKGHPSWHVTLVKGKISTDMEECKVSKSILKTTPSKKANARSVSFTQTTTDTLSESEKFASNVDLDENFDFNVNVTNEDAKQLKKSVIGSSWTTVNNDWNSVSKSDQTFENDGASKVVPAGNITLNSDNSLHHSISESEDLSSASTLSDYFRFVLRVGKSLYYAGELSFDISKLKAETEHQQLLRSLVSCKQVDVLRFVTSQYLEVFGTCLTKVLSGSLCIRSDVDMTHFKNILNRGNGAGIVLGSNYTLLLFTEDNNALMNLYDCQGQSNSPFWMVIFEPLESILVEWSAKNLRPKKPYHKSQSYLSYLLQLGHIDLHKIGAFQATQILIVSKQPSPEAEELEDTFREAAIPTFRGLEIPESLFLSQNVFVFLNVSLEDDFDQLQFLTLAKRKSCKFFLFGLSLPLKSPNDSHVGTDFKKNNEPLDKLTYSQYLRPMFPKGGVVSVTLSALIKTPRLLELISPFLEIKKDSWILILPPSIVDMVKSYFVTNNPDKSLLEIQNLLNTLQRYLTNPALKNVTLYQDWDIVIDDSADVSLASTLQLYQKKNYDKYRRFVLIHELKNELTPVNGLDIVDYDEFKETFMRAIGLK
fold change against the unmodified (Y41F) peptide [1]: 2.62 fold

From PMC5758876 (Nucleic Acids Research, 2017)
